Consider 37 compounds from ChEMBL document CHEMBL3286193, “Discovery of a series of 2,5-diaminopyrimidine covalent irreversible inhibitors of Bruton's tyrosine kinase with in vivo antitumor activity” (J Med Chem, 2014).

Broadly, the GI50 is the concentration giving 50% growth inhibition. One may read the IC50 as the concentration needed to halve the response being measured. Read a high IC50 as lower potency.

Calls of active or inactive are those of the source. The rule behind the calls is not given here.

T1 sequence (Q06187 whole entry): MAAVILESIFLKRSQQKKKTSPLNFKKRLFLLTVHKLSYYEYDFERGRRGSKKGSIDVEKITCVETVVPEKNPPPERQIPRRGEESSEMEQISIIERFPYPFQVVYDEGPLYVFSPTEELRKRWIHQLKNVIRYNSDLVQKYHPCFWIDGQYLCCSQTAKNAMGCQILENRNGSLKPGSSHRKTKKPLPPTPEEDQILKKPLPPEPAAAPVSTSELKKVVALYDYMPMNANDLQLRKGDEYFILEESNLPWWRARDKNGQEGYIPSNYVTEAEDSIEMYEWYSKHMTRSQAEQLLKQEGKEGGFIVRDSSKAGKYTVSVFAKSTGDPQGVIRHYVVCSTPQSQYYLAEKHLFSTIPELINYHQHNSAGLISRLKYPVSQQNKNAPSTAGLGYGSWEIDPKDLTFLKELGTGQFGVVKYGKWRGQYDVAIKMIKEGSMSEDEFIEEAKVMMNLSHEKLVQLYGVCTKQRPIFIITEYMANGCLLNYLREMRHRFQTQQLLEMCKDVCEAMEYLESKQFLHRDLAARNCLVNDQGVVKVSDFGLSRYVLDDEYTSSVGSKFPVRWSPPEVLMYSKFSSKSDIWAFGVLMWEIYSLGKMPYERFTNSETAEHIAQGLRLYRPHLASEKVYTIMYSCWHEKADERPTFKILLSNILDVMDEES
Sequence of Epidermal growth factor receptor (P00533 whole entry): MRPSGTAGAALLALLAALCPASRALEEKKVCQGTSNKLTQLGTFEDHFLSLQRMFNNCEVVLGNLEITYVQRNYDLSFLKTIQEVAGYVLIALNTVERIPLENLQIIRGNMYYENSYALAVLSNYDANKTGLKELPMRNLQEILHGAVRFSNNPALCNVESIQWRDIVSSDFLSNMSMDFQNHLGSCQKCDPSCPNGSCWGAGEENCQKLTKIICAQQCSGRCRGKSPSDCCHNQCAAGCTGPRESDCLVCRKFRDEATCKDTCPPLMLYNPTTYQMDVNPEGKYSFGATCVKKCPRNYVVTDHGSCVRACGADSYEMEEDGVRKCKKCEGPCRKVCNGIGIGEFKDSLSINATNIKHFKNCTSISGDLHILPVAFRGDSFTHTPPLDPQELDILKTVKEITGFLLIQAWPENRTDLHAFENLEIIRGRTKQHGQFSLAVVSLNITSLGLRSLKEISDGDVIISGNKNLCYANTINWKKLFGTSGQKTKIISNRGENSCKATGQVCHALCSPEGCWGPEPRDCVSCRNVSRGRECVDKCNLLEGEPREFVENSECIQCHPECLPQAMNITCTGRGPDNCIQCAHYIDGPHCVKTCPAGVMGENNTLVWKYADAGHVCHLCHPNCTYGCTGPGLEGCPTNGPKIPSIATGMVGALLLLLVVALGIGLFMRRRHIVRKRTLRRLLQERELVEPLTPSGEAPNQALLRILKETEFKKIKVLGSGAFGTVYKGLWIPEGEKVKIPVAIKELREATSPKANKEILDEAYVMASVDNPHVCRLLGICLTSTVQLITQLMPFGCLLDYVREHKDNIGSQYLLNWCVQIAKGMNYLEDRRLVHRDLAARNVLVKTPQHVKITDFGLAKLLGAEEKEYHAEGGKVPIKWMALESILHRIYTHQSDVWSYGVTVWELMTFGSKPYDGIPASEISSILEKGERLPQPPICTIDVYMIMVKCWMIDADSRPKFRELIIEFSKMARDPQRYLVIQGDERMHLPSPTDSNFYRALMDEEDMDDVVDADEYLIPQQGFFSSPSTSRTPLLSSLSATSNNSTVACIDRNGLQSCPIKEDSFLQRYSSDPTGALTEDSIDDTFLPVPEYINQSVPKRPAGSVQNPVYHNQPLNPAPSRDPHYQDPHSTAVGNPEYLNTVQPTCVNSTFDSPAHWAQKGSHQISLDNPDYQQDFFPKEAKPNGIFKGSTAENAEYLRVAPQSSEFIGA

Test system in the first data set: not listed separately
In words: Cytotoxicity against human DOHH2 cells assessed as growth inhibition after 72 hrs by CellTiter-Glo luminescent cell viability assay. It is filed as functional, DOHH-2.
Conditions: not given
A digest of the protocol: (§1)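 Lymphoma cells seeded at 5000 cells/well, incubated 24 h, then exposed to compounds for 72 h. Viability read by CellTiter-Glo luminescence. GI50 from dose−response curves, mean of two or three independent experiments in triplicate.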
Background: Cellular ATP, detected with luciferase, serves as a proxy for viable cell number.
For the compound `C=CC(=O)N1CCC[C@@H](n2nc(-c3ccc(Oc4ccccc4)cc3)c3c(N)ncnc32)C1` [IBRUTINIB], the GI50 worked out at 410 nM.

Test system in a further data set: not listed separately
Description: Cytotoxicity against human SU-DHL6 cells assessed as growth inhibition after 72 hrs by CellTiter-Glo luminescent cell viability assay. In kind it is functional, SU-DHL-6.
Conditions: not given
A digest of the protocol:
as §1
With `C=CC(=O)N1CCC[C@@H](n2nc(-c3ccc(Oc4ccccc4)cc3)c3c(N)ncnc32)C1` [IBRUTINIB], the GI50 came to 580 nM.

The next data set relates to Mus musculus. In words: Toxicity in CB17 SCID mouse xenografted with human DOHH2 cells assessed as body weight fluctuations at 10 mg/kg, iv qd administered for 14 days measured over 14 days of compound treatment. It is filed as organism-based, DOHH-2. On the set-up: dose 10 mg/kg, route intravenous. The note with it: in vivo, 336 h. A digest of the protocol: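 Female CB17/SCID mice carried subcutaneous DoHH2 xenografts (5 × 10⁶ cells injected), randomised at ~167 mm³ mean tumour volume into four groups (n = 6/group). Compound was given intravenously via the tail vein once daily for 14 consecutive days. Body weights were tracked over time throughout the study.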
(In general: Xenograft models place foreign cells or tissue in a host animal.)
`C=CC(=O)N1CCC[C@@H](n2nc(-c3ccc(Oc4ccccc4)cc3)c3c(N)ncnc32)C1` [IBRUTINIB]: the Activity result was “Non-toxic”.

A further data set concerns the target T1, Tyrosine-protein kinase BTK (Homo sapiens, UniProt Q06187). In words: Irreversible inhibition of Btk phosphorylation at Tyr551 in human Ramos cells at 1 uM incubated for 1 hr followed by compound washout with fresh media measured after 2 hrs by Western blot analysis.
Conditions: not given
It is filed as cell-based. A digest of the protocol:
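Ramos cells (5 × 10⁵) seeded overnight, treated with compound 1 h, then washed out with fresh media for 2 h. Cells stimulated with goat anti-human IgM for 3−5 min, lysed by boiling in SDS buffer, and Btk Tyr551 phosphorylation assessed by Western blot.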
(In western blotting, separated proteins are transferred to a membrane and probed.)
Consider `CCC(=O)Nc1cccc(Nc2ncc(NC(=O)c3cc(NC(=O)c4cccc(C(F)(F)F)c4)ccc3C)cn2)c1`, for which the inhibition entry was “inactive”.

A further data set has as its target Epidermal growth factor receptor (Homo sapiens, UniProt P00533). The note with it: 5 nM.
Turning to `C=CC(=O)N1CCC[C@@H](n2nc(-c3ccc(Oc4ccccc4)cc3)c3c(N)ncnc32)C1` [IBRUTINIB], the inhibition entry was “Active”.

Test system in another data set: not listed separately
Description: Cytotoxicity against human Pfeiffer cells assessed as growth inhibition after 72 hrs by CellTiter-Glo luminescent cell viability assay.
Conditions: not given
In kind it is functional. A digest of the protocol:
as §1
For the compound `C=CC(=O)N1CCC[C@@H](n2nc(-c3ccc(Oc4ccccc4)cc3)c3c(N)ncnc32)C1` [IBRUTINIB], the GI50 came to 2 nM.

A further data set addresses T1, Tyrosine-protein kinase BTK. Description: Inhibition of Btk (unknown origin) after 1 hr by HTRF assay.
Conditions: not given
A digest of the protocol:
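Recombinant kinases tested by HTRF KinEase protocol. Enzyme preincubated with inhibitor for a fixed 10 min. IC50 values are means of duplicates.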
Take `CCNc1ncc(NC(=O)c2cc(NC(=O)c3cccc(C(F)(F)F)c3)ccc2C)cn1`: the IC50 worked out at 1110 nM. Regarding `CCC(=O)Nc1cccc(Nc2ncc(NC(=O)c3cc(NC(=O)c4cccc(C(F)(F)F)c4)ccc3C)cn2)c1`, the IC50 was determined as 15 nM. Compared with the last compound, the IC50 is about 74-fold lower.

`Nc1cccc(Nc2ncc(NC(=O)c3cc(NC(=O)c4cccc(C(F)(F)F)c4)ccc3Cl)cn2)c1` came in with an IC50 of 11 nM. In turn, `CCC(=O)N(C(=O)CC)c1cccc(Nc2ncc(NC(=O)c3cc(NC(=O)c4cccc(C(F)(F)F)c4)ccc3C)cn2)c1` displayed an IC50 of 1410 nM.

In turn, `Nc1cccc(Nc2ncc(NC(=O)c3cc(NC(=O)c4cccc(C(F)(F)F)c4)ccc3F)cn2)c1` displayed an IC50 of 47 nM. Compound `Cc1ccc(NC(=O)c2ccc3ccccc3c2)cc1C(=O)Nc1cnc(Nc2cccc(N)c2)nc1` came in with an IC50 of 39 nM. This IC50 and that of the compound before are within 1.5-fold of each other. In turn, `Nc1cccc(Nc2ncc(NC(=O)c3cccc(C(=O)Nc4cccc(C(F)(F)F)c4)c3)cn2)c1` displayed an IC50 of 45 nM. The IC50 values of the last two compounds are within 1.5-fold of each other. In the case of `Nc1cccc(Nc2ncc(NC(=O)c3cccc(NC(=O)c4cccc(C(F)(F)F)c4)c3)cn2)c1`, the IC50 was 233 nM. As to `C/C=C/C(=O)Nc1cccc(Nc2ncc(NC(=O)c3cc(NC(=O)c4cccc(C(F)(F)F)c4)ccc3C)cn2)c1`, half-maximal inhibition (IC50) required 36 nM. As to `Cc1ccc(NC(=O)c2cccc(C(F)(F)F)c2)cc1C(=O)Nc1cnc(Nc2ccccc2)nc1`, half-maximal inhibition (IC50) required 133 nM. This IC50 is about 3.7-fold higher than that of the compound before. `C=CS(=O)(=O)Nc1cccc(Nc2ncc(NC(=O)c3cc(NC(=O)c4cccc(C(F)(F)F)c4)ccc3C)cn2)c1`: the IC50 is 16 nM. Take `C=CC(=O)N(C(=O)C=C)c1cccc(Nc2ncc(NC(=O)c3cc(NC(=O)c4cccc(C(F)(F)F)c4)ccc3C)cn2)c1`: half-maximal inhibition (IC50) was put at 208 nM.

Take `Cc1ccc(NC(=O)c2cccc(C(F)(F)F)c2)cc1C(=O)Nc1cnc(NC2CC2)nc1`: the IC50 is 2150 nM. The compound `C=CC(=O)Nc1cccc(Nc2ncc(NC(=O)c3cc(NC(=O)c4cccc(F)c4)ccc3C)cn2)c1` displayed an IC50 of 48 nM. `Cc1ccc(NC(=O)c2cccc(Cl)c2)cc1C(=O)Nc1cnc(Nc2cccc(N)c2)nc1`: the IC50 worked out at 20 nM. Take `Cc1ccc(NC(=O)c2cccc(C(F)(F)F)c2)cc1C(=O)Nc1cnc(Nc2cccc(NC(=O)/C=C/CN(C)C)c2)nc1`: half-maximal inhibition (IC50) was put at 15 nM.

`Cc1ccc(NC(=O)Nc2cccc(C(F)(F)F)c2)cc1C(=O)Nc1cnc(Nc2cccc(N)c2)nc1` came in with an IC50 of 63 nM. Same read-out and setting: the value for `Cc1ccc(NC(=O)C2CC2)cc1C(=O)Nc1cnc(Nc2cccc(N)c2)nc1` was 4950 nM; that for `Cc1ccc(NC(=O)c2cccc(C(F)(F)F)c2)cc1C(=O)Nc1cnc(N)nc1` was 3420 nM; that for `Cc1ccc(NC(=O)/C=C/c2ccccc2)cc1C(=O)Nc1cnc(Nc2cccc(N)c2)nc1` was 24 nM. `COc1cccc(Nc2ncc(NC(=O)c3cc(NC(=O)c4cccc(C(F)(F)F)c4)ccc3C)cn2)c1`: inhibition was half-maximal at 53 nM (IC50). Regarding `Cc1ccc(NC(=O)c2cccc(C(F)(F)F)c2)cc1C(=O)Nc1cnc(Nc2cccc(C(F)(F)F)c2)nc1`, it took 304 nM to reach half-maximal inhibition (IC50). `Cc1ccc(NC(=O)c2cccc(C(F)(F)F)c2)cc1C(=O)Nc1cnc(Nc2cccc(NC(=O)Cn3sc4ccccc4c3=O)c2)nc1` registered an IC50 of 18 nM. For the compound `CCC(=O)Nc1ccc(C)c(C(=O)Nc2cnc(Nc3cccc(N)c3)nc2)c1`, the midpoint of inhibition, the IC50, lay at 8560 nM. In the case of `Cc1ccc(NC(=O)c2ccc(Cl)c(C(F)(F)F)c2)cc1C(=O)Nc1cnc(Nc2cccc(N)c2)nc1`, half-maximal inhibition (IC50) required 9 nM. Take `C=CC(=O)Nc1cccc(Nc2ncc(NC(=O)c3cc(NC(=O)c4ccc5ccccc5c4)ccc3C)cn2)c1`: 22 nM corresponded to half-maximal inhibition (IC50). On to `C=CC(=O)Nc1cccc(Nc2ncc(NC(=O)c3cc(NC(=O)c4ccc(Cl)c(C(F)(F)F)c4)ccc3C)cn2)c1`, for which the IC50 is 11 nM. Compound `Cc1ccc(NC(=O)c2cccc(C(F)(F)F)c2)cc1C(=O)Nc1cnc(Nc2cccc(F)c2)nc1` came in with an IC50 of 52 nM.

On to `Cc1ccc(NC(=O)c2cccc(C(F)(F)F)c2)cc1C(=O)Nc1cnc(Nc2ccc(N)cc2)nc1`, for which the IC50 amounted to 8 nM.

On to `Cc1ccc(NC(=O)c2cccc(C(F)(F)F)c2)cc1C(=O)Nc1cnc(Nc2cccc(N)c2)nc1`, for which the IC50 is 14 nM. In turn, `Cc1ccc(NC(=O)c2cccc(C(F)(F)F)c2)cc1C(=O)Nc1cnc(Nc2cccc(NC(=O)CCl)c2)nc1` returned an IC50 of 15 nM.

In turn, `Cc1ccc(NC(=O)c2ccc(C(F)(F)F)cc2)cc1C(=O)Nc1cnc(Nc2cccc(N)c2)nc1` came in with an IC50 of 25 nM. Take `Cc1ccc(NC(=O)c2cccc(C(F)(F)F)c2)cc1C(=O)Nc1cnc(Nc2cccc(NC(=O)CCN(C)C)c2)nc1`: the IC50 is 14 nM. This IC50 lies about 1.8-fold lower than the previous one. `Cc1ccc(NC(=O)c2cc(Cl)cc(C(F)(F)F)c2)cc1C(=O)Nc1cnc(Nc2cccc(N)c2)nc1` gave an IC50 of 18 nM. The IC50 values of the last two compounds are within 1.5-fold of each other. Still for that read-out and setting: the value for `Cc1ccc(NC(=O)c2cccc(N(C)C)c2)cc1C(=O)Nc1cnc(Nc2cccc(N)c2)nc1` was 47 nM; that for `Cc1ccc(NC(=O)c2cccc(F)c2)cc1C(=O)Nc1cnc(Nc2cccc(N)c2)nc1` was 166 nM.

Test system in another data set: not listed separately
Description: Plasma concentration in CB17 SCID mouse xenografted with human DOHH2 cells at 10 mg/kg, iv qd administered for 14 days measured at 2 hrs post last dose. It is filed as ADME, organism-based, DOHH-2. On the set-up: dose 10 mg/kg, route intravenous.
Conditions: not given
A digest of the protocol: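 Female CB17/SCID mice were given 5 × 10⁶ DoHH2 cells subcutaneously. When tumours averaged ~167 mm³, mice were randomised into four groups (n = 6/group). Dosing was by tail-vein injection once daily for 14 consecutive days. Plasma compound levels were determined at 2 and 24 h after the final dose.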
`C=CC(=O)N1CCC[C@@H](n2nc(-c3ccc(Oc4ccccc4)cc3)c3c(N)ncnc32)C1` [IBRUTINIB] registered a concentration at 2 h of 479 ng/mL.
